Here are results for 15 compounds from PubChem BioAssay.

Assay [1] can be described thus: reducers of endogenous Her2 protein level, primary screen, SKBR3 breast tumor cells, AlphaScreen, ATP viability (AID 461;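 active = Her2 level under about 52% in both replicate screens, with viability over 70% of control, limit read from the data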;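 as to Her2 level: lower value means less Her2 protein in the cells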;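 as to viability: percent of carrier control wells set as 100% viability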). The note with it: 18-24 h, measured here: SKBR3 viability, ATP luminescence, at 10 µM.
In assay [2] the target is Receptor tyrosine-protein kinase erbB-2 (Homo sapiens) (UniProt P04626). The description is as above. The settings on record: 18-24 h, at 10 µM, stronger effect = lower value.
Receptor tyrosine-protein kinase erbB-2 (Homo sapiens), sequence (P04626 whole entry, looked up): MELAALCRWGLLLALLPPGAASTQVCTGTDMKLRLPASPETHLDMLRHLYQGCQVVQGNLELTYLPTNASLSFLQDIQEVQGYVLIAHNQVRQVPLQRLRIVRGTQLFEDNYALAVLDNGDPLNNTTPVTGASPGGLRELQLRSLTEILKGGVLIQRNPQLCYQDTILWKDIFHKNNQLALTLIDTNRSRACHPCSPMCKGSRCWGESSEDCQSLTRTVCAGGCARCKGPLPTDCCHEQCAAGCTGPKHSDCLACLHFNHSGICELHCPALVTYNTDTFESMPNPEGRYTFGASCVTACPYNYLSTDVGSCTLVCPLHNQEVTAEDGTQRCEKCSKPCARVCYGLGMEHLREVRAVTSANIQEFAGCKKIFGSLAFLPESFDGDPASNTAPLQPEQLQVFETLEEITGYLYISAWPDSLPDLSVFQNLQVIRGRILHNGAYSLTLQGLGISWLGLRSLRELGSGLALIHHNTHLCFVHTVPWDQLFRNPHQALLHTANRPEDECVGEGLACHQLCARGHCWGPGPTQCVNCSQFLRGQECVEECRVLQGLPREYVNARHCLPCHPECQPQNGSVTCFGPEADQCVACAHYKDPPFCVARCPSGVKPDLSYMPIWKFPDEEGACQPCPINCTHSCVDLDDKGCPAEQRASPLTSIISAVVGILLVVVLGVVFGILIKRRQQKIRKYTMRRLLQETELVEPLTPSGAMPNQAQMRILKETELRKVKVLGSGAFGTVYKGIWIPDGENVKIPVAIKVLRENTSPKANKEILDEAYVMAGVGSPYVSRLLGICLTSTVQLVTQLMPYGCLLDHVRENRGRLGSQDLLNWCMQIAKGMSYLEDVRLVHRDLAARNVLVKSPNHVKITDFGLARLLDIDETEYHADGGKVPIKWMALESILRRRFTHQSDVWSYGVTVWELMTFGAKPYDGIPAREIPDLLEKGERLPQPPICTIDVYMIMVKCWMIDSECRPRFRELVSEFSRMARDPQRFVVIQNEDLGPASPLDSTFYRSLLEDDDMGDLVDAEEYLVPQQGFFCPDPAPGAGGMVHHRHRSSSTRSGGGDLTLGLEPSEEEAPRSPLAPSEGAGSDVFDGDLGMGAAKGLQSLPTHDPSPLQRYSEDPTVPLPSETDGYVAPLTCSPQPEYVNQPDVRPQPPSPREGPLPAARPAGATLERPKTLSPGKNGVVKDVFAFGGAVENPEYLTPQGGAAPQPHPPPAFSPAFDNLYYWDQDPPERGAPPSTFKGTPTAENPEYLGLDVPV
Assay [3] is described as follows: SK-BR-3 cell growth inhibitors, pilot screen, 24 h, human (AID 572;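 active = viability at or below 10% of carrier control in both of two separate runs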;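 also: compound exposure lasted between 18 and 24 h rather than exactly 24 h; 100% = carrier-treated control wells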). The settings on record: SK-BR-3 viability, CellTiter-Glo luminescence, at 10 µM, stronger effect = lower value.
The nature of assay [4]: HUVEC growth inhibition – cell-based, human, primary screen (AID 575;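 active = viability at or below 30% in both replicate assays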;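 also: 100% = median of untreated cell wells with 0.1% DMSO on each plate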). The settings on record: HUVEC proliferation, CellTiter-Glo luminescence, 72 h; at 10 µM; stronger effect = lower value. In short, it runs like this: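 Timing: 72 h treatment at 37 °C; material: HUVEC primary cells; technique: CellTiter-Glo luminescence measuring cellular ATP; controls: vehicle and MePR control wells; measure: percent of median DMSO-control luminescence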

Assay [5] can be described thus: growth inhibitors of H69AR lung tumor, primary screen, human, duplicate replicates (AID 580;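 active = viability at or under a set limit in both replicates, limit being median viability minus 3 SD, cut at about 48% in these data, passing the limit was not always enough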;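 also: 100% = mean luminescence of untreated wells and 0% = no signal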). The settings on record: H69AR lung tumor cells viability, ATP luminescence, 72 h; at 10 µM; stronger effect = lower value.
Assay [6] is described as follows: reversal of MRP1-mediated doxorubicin resistance, pilot screen, H69AR cells, doxorubicin co-treatment (AID 601;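 active = viability loss from added drug above about 55%, and viability with drug at most 40%, in both replicates, limit read from the data, passing the limit was not always enough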). The note with it: CellTiter-Glo, 72 h, at 10 µM; for differential viability (reversal): stronger effect = higher value.
Assay [7] is described as follows: 384-well plate pilot, post-Golgi transport modulator project, inhibition of yeast transport mutant growth (AID 636; in the data active = inhibition above about 31%). The settings on record: absorbance 615 nm, about 18 h, stronger effect = higher value.
The nature of assay [8]: growth suppression of yeast trafficking mutant, preliminary HTS, modulators of trafficking downstream of Golgi apparatus project, 1536-format plate, OD 615 nm (AID 637). The settings on record: yeast transport mutant growth, absorbance 615 nm, 18 h; stronger effect = higher value.
[9] abbreviates: H69AR cells + 2 uM doxorubicin, measured here: viability with 2 uM doxorubicin, stronger effect = lower value.
Setting [10] is: H69AR cells, compound alone cytotoxicity.

Structures are written as SMILES. The source made the active and inactive calls. Rule as the data show it, unless noted: active = inhibition above about 30%; inactive = the rest.

On to `COCCN1C(=O)c2oc3c(C)cc(C)cc3c(=O)c2C1c1cccc(O)c1` (stereo not given), for which the viability in assay [1] is 101%; in assay [3] it was 101% (inactive); in assay [4], 102% (inactive); in assay [5] it was 88.1% (inactive); in assay [6] (setting [9]), 90.9%; in assay [6] (setting [10]), 88.1%. In addition, the Her2 level in assay [2] was 89.5% (inactive). For the same compound, the differential viability (reversal) in assay [6] (H69AR cells + 2 uM doxorubicin) was -2.81% (inactive). Also, the inhibition in assay [7] was -5.26% (inactive); in assay [8], -3.23% (inactive).
On to `CCOC(=O)c1cnn(-c2cc(C)c3cc(C)cc(C)c3n2)c1N`, for which the viability in assay [1] was 88.5%; in assay [3], 88.5% (inactive); in assay [4] it was 95.5% (inactive); in assay [5] it was 82.5% (inactive); in assay [6] (setting [9]) it was 84.6%; in assay [6] (setting [10]), 82.5%. The Her2 level in assay [2] was 104% (inactive). Besides, the differential viability (reversal) in assay [6] (H69AR cells + 2 uM doxorubicin) is -2.12% (inactive). For the same compound, the values for the inhibition in assay [7] and in assay [8] were 1.82% (inactive) and -8.89% (inactive), respectively.
Regarding `Cc1ncc(CO)c2c1OC(C)(C)OC2`, the viability was 95.5% in assay [1]; 95.5% (inactive) in assay [3]; 92.8% (inactive) in assay [4]; 93.5% (inactive) in assay [5]; 89% in assay [6] (setting [9]); 93.5% in assay [6] (setting [10]). Besides, the Her2 level in assay [2] was 104% (inactive). Besides, the differential viability (reversal) in assay [6] (H69AR cells + 2 uM doxorubicin) was 4.48% (inactive). Also, the inhibition in assay [7] is -5.79% (inactive); in assay [8], -0.91% (inactive).
Take `CCOC(=O)C1CCN(C(=O)C2CCN(S(=O)(=O)c3cc(Cl)ccc3Cl)CC2)CC1`: the viability in assay [1] is 92%; in assay [3] it was 92% (inactive); in assay [4] it was 115% (inactive); in assay [5], 89.4% (inactive); in assay [6] (setting [9]) it was 68.7%; in assay [6] (setting [10]) it was 89.4%. Further, the Her2 level in assay [2] was 91% (inactive). For the same compound, the differential viability (reversal) in assay [6] (H69AR cells + 2 uM doxorubicin) is 20.7% (inactive). Besides, the inhibition in assay [7] was -5.07% (inactive); in assay [8], 0.48% (inactive).
`CCOC(=O)CSc1nc(N)c2c3c(sc2n1)CCCC3`: the viability in assay [1] is 104%; in assay [3] it was 104% (inactive); in assay [4], 78.7% (inactive); in assay [5], 89.3% (inactive); in assay [6] (setting [9]), 89.3%; in assay [6] (setting [10]), 89.3%. Further, the Her2 level in assay [2] was 96.5% (inactive). Also, the differential viability (reversal) in assay [6] (H69AR cells + 2 uM doxorubicin) is 0.02% (inactive). The inhibition in assay [7] was 0.8% (inactive); in assay [8], 2.58% (inactive).
In the case of `COc1cccc(Oc2cn[nH]c2-c2ccc(O)cc2O)c1`, the viability in assay [1] is 104%; in assay [3], 104% (inactive); in assay [4] it was 65.9% (inactive); in assay [5] it was 89.5% (inactive); in assay [6] (setting [9]), 98.4%; in assay [6] (setting [10]), 89.5%. For the same compound, the Her2 level in assay [2] is 122% (inactive). Also, in assay [6] (H69AR cells + 2 uM doxorubicin), the differential viability (reversal) was -8.96% (inactive). For the same compound, the figures for the inhibition in assay [7] and in assay [8] were 0.26% (inactive) and -5% (inactive), respectively.
Consider `CCc1nnc(NC(=O)NCN2C(=O)C3C4C=CC(C4)C3C2=O)s1` (stereo not given), for which the viability in assay [1] was 123%; in assay [3] it was 123% (inactive); in assay [4], 84.4% (inactive); in assay [5], 95.5% (inactive); in assay [6] (setting [9]), 93.8%; in assay [6] (setting [10]), 95.5%. Further, the Her2 level in assay [2] was 85.5% (inactive). In addition, the differential viability (reversal) in assay [6] (H69AR cells + 2 uM doxorubicin) was 1.7% (inactive). For the same compound, the inhibition is -6.44% (inactive) in assay [7] and -5.24% (inactive) in assay [8].
As for `CCCC1(C(=O)OCC)NC(c2ccc(N(C)C)cc2)C2C(=O)N(c3ccccc3)C(=O)C21` (stereo not given), the viability is 109% in assay [1]; 109% (inactive) in assay [3]; 99.2% (inactive) in assay [4]; 97.2% (inactive) in assay [5]; 93.5% in assay [6] (setting [9]); 97.2% in assay [6] (setting [10]). Moreover, the Her2 level in assay [2] is 99% (inactive). The differential viability (reversal) in assay [6] (H69AR cells + 2 uM doxorubicin) is 3.73% (inactive). For the same compound, the figures for the inhibition in assay [7] and in assay [8] were -7.11% (inactive) and -6.03% (inactive), respectively.
Take `CCN(C(=O)c1cc2cc3ccc(C)cc3nc2o1)c1ccc(OC)cc1`: the viability was 85.5% in assay [1]; 85.5% (inactive) in assay [3]; 61% (inactive) in assay [4]; 83.1% (inactive) in assay [5]; 96% in assay [6] (setting [9]); 83.1% in assay [6] (setting [10]). Besides, the Her2 level in assay [2] is 99.5% (inactive). In addition, the differential viability (reversal) in assay [6] (H69AR cells + 2 uM doxorubicin) was -12.9% (inactive). The inhibition in assay [7] is -6.27% (inactive); in assay [8] it was -6.39% (inactive).
As for `c1ccc(CCn2nnnc2C(c2cccs2)N2CCOCC2)cc1` (stereo not given), the viability was 102% in assay [1]; 102% (inactive) in assay [3]; 99.2% (inactive) in assay [4]; 107% (inactive) in assay [5]; 94% in assay [6] (setting [9]); 107% in assay [6] (setting [10]). Also, the Her2 level in assay [2] was 77.5% (inactive). Further, the differential viability (reversal) in assay [6] (H69AR cells + 2 uM doxorubicin) was 12.8% (inactive). The figures for the inhibition in assay [7] and in assay [8] were -5.62% (inactive) and -1.59% (inactive), respectively.
For the compound `CCOC(=O)c1sc(NC(=O)CNC(=O)Cn2cnc3sc(C)c(C)c3c2=O)nc1C`, the viability in assay [1] was 94%; in assay [3], 94% (inactive); in assay [4], 93.4% (inactive); in assay [5], 104% (inactive); in assay [6] (setting [9]), 96.7%; in assay [6] (setting [10]) it was 104%. Besides, in assay [2], the Her2 level was 88.5% (inactive). Besides, in assay [6] (H69AR cells + 2 uM doxorubicin), the differential viability (reversal) was 7.01% (inactive). The inhibition in assay [7] is 1.18% (inactive); in assay [8], 2.26% (inactive).
For `CCCn1c2c(c(O)c(C(=O)NC)c1=O)CCCC2`, the viability was 124% in assay [1]; 124% (inactive) in assay [3]; 92.7% (inactive) in assay [4]; 86% (inactive) in assay [5]; 93.3% in assay [6] (setting [9]); 86% in assay [6] (setting [10]). Moreover, the Her2 level in assay [2] is 95% (inactive). Besides, in assay [6] (H69AR cells + 2 uM doxorubicin), the differential viability (reversal) was -7.29% (inactive). For the same compound, the results for the inhibition in assay [7] and in assay [8] were -4.34% (inactive) and 2.42% (inactive), respectively.
In the case of `COc1ccc(-n2c(Cc3cccn3C)nnc2SCC(=O)Nc2cccc(OC)c2)cc1`, the viability was 106% in assay [1]; 106% (inactive) in assay [3]; 80.9% (inactive) in assay [4]; 98% (inactive) in assay [5]; 97.1% in assay [6] (setting [9]); 98% in assay [6] (setting [10]). For the same compound, the Her2 level in assay [2] is 97.5% (inactive). For the same compound, in assay [6] (H69AR cells + 2 uM doxorubicin), the differential viability (reversal) was 0.895% (inactive). The values for the inhibition in assay [7] and in assay [8] were 1.79% (inactive) and 0% (inactive), respectively.
For `CSc1nc(C)c(C(=O)Nc2ccccc2)c(C)c1C#N`, the viability was 100% in assay [1]; 100% (inactive) in assay [3]; 91.7% (inactive) in assay [4]; 94.2% (inactive) in assay [5]; 87.6% in assay [6] (setting [9]); 94.2% in assay [6] (setting [10]). Also, the Her2 level in assay [2] is 76% (inactive). For the same compound, the differential viability (reversal) in assay [6] (H69AR cells + 2 uM doxorubicin) was 6.57% (inactive). For the same compound, the results for the inhibition in assay [7] and in assay [8] were -5.87% (inactive) and -3.39% (inactive), respectively.
Turning to `O=C1c2ccccc2C(=O)N1Cc1nc2ccccc2c(=O)n1CCN1CCOCC1`, the viability in assay [1] was 97.5%; in assay [3] it was 97.5% (inactive); in assay [4], 111% (inactive); in assay [5], 88.8% (inactive); in assay [6] (setting [9]) it was 92.2%; in assay [6] (setting [10]), 88.8%. The Her2 level in assay [2] was 81.5% (inactive). Besides, the differential viability (reversal) in assay [6] (H69AR cells + 2 uM doxorubicin) is -3.33% (inactive). Further, the results for the inhibition in assay [7] and in assay [8] were -1.18% (inactive) and -4% (inactive), respectively.
